Assay outcomes from PubChem BioAssay.
GAA850 FXN act: FXN promoter activators, primary screen, cell-based, luciferase luminescence, HEK293 lucGAA850; activation, % at 6 µM; HEK293 lucGAA850 FXN promoter luciferase reporter, 24 h; percent of 10 µM SAHA response; 0.56% of 360,000 active; AID 540364, 2011;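 active = activation above the average of all compounds screened plus 3 SD, cutoff fixed separately per campaign, cut at about 7.5% in these data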;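 note: 0% = DMSO wells and 100% = 10 µM SAHA wells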
GSIS activator: GLuc luminescence reporter in INS-1E cells, primary screen for activators of glucose-dependent secretion of insulin; INS-1E GLuc reporter insulin secretion, 2-3 h; activation, % at 16.6 µM; 0.61% of 370,000 active;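 active = lowest replicate activation of at least 40%, so every replicate reaches that level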;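 note: 0% = median of neutral control wells and 100% = median of IBMX positive control wells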
CaV13 FRET inh: Primary screen for inhibitors of IQ motif and Ca2+-dependent inactivation inhibitor domain binding in CACNA1D, Förster resonance energy transfer in living cells, …. 0.098% of 340,000 active. inhibition, % at 12.3 µM. HEK cells, CFP/YFP FRET ICDI-IQ, plate reader, 10 min; percent FRET-ratio fall versus neutral wells;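 active = mean replicate inhibition of at least 30% and at least 1% of replicates passing that level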;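 note: 0% = median of the neutral control wells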
Xi reactivation: activators of inactive X chromosome reactivation, primary screen, imaging, XiGFP fibroblasts, GFP high-content imaging, set 2. XiGFP mouse fibroblasts, % GFP-positive cells imaging, 3 d; cells co-treated with 5-aza-dC sensitizer; scaled so ellipticine positive control = 100%. activation, % at 7.58 µM. 0.055% of 360,000 active. AID 743238, 2013;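 active = mean normalized replicate activation at least 10% and every replicate at or above 10%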;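 note: 0% = median of on-plate neutral control wells and 100% = ellipticine 6 µM median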
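Assay system – SV40-immortalized XiGFP fibroblast cells, line 68-5-11 · Buffer or medium – DMEM supplemented with 5-aza-dC as sensitizing agent · Dosing – one concentration, pinned · Benchmarks – positive control ellipticine, 6 µM final · Times – 3 days compound exposure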
GAA30 FXN cntr: GAA30 FXN promoter activators, confirmation, counter-screen for GAA850 frataxin promoter activator project, cell-based, luminescence, HEK293, lucGAA30, triplicate. HEK293 lucGAA30 FXN promoter luciferase, 24 h; DMSO = 0%, 5 µM ipriflavone = 100%. 66% of 1,900 active. activation, % at 6 µM. shares compounds with GAA850 FXN act;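 active = mean activation above the mean of solvent-only control wells plus 3 SD, cut at about 22% in these data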;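 note: counterscreen of GAA850 promoter hits where activity marks nonselective or luminescence artifacts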
FXN GAA850 conf: FXN GAA850 promoter activators in reporter cells, confirmation, cell-based, luminescence, HEK293 lucGAA850, triplicate; shares compounds with GAA850 FXN act; HEK293 lucGAA850 FXN promoter luciferase reporter, 24 h; 100% = activation by SAHA; activation, % at 6 µM; 86% of 1,900 active; AID 588351, 2011;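 active = mean activation above a set limit taken from the primary screen, cut at about 8% in these data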;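 note: 0% = DMSO wells and 100% = 10 µM SAHA wells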
Starred values were filed as active, the others as inactive; x = no result given; ! = not confirmed by another sample. Rows were chosen to be rich in hits. Some 1% of all compounds tested hit in one or more screens of this group.

SMILES	GAA850 FXN act	GSIS activator	CaV13 FRET inh	Xi reactivation	GAA30 FXN cntr	FXN GAA850 conf
CC(=O)Nc1ccc2c(c1)C(=O)N(C)[C@@H]1CC[C@H](CC(=O)NCc3ccccc3)O[C@@H]1CO2	x	-1	x	0	x	x
COc1ccc(C(=O)NCC(=O)OCCCOC(=O)CNC(=O)c2ccc(OC)c(OC)c2)cc1OC	-1	-3	-7	0	x	x
COC(=O)c1c(-c2ccc(F)cc2)csc1NC(=O)c1ccco1	9.6*	x	x	x	91*	38*
CC[C@@]12C(=O)N(c3cccc(F)c3)C(=O)N1[C@H](c1ccc(Br)cc1)[C@@H]1C(=O)N(C(C)(C)C)C(=O)[C@@H]12	15*	-5	-4	0	26*	13*
COc1cc(O)c2c(=O)c(-c3ccc(O[C@@H]4O[C@H](CO)[C@@H](O)[C@H](O)[C@H]4O)cc3)coc2c1	9.0*	-2	-3	0	108*	31*
CN(C)CC#Cc1ccc([C@@H]2[C@@H](CO)N3C(=O)CN(C(=O)Cc4cccnc4)C[C@@H]23)cc1	x	6	x	0	x	x
O=C(/C=C\c1ccc(-c2ccccc2)o1)c1ccccc1	12*	-22	-7	0	67*	27*
CCC(=O)c1ccc(O)c(OC)c1	1	2	x	x	x	x
Cc1c(-c2ccccc2)n(O)[n+]([O-])c1-c1ccccc1	1	3	-6	0	x	x
CCN1C(=O)[C@H]2[C@@H](c3ccccc3)N3C(=O)N(c4cccc(F)c4)C(=O)[C@@]3(CC(C)C)[C@H]2C1=O	8.8*	x	x	x	25*	7
CCCCCCSc1ccc(-c2nc3ccc(C)cn3c2NCCCC)cc1OC	x	-50	-12	0	x	x
c1ccc2[nH]c(-c3ccnc4ccccc34)nc2c1	9.4*!	x	4	x	65*	19*
Clc1ccccc1CSc1ncn(-c2ccccc2)n1	8.4*	x	-4	x	104*	35*
COc1cccc(/C=C/C(=O)c2ccc3c(c2)OCCO3)c1OC	7.9*	10	-3	0	98*	39*
CC1(C)Cc2ccccc2C(CSc2ccccc2C(=O)O)=N1	-1	16	-5	0	x	x
O=C1CN(S(=O)(=O)Cc2ccccc2)C[C@H]2[C@@H](c3ccc(C#Cc4ccccc4)cc3)[C@H](CO)N12	x	-4	x	0	x	x
O=C(c1ccccc1)c1cc2cc(Cl)ccc2[nH]1	8.3*	41*	-14	0	87*	35*
CCN(CC(O)CON=C1c2ccccc2-c2ccccc21)S(=O)(=O)c1ccc(C)cc1 (configuration not stated)	7.6*	-35	1	0	8	15*
CC(C)CN(C(=O)C(c1ccccc1)c1ccccc1)c1c(N)n(CC(C)C)c(=O)[nH]c1=O	7.9*	-3	0	0	13	5
COc1ccc2c3c([nH]c2c1)[C@@H](CO)N(C(=O)c1ccccn1)CC31CN(S(C)(=O)=O)C1	x	25	x	0	x	x
O=C(C[C@@H]1CC[C@@H](NC(=O)c2ccc3c(c2)OCO3)[C@@H](CO)O1)NCc1ccc(F)cc1	x	4	x	0	x	x
CCc1cccc(CC)c1NC(=O)/C(C#N)=C/c1ccccc1C(F)(F)F	8.0*	0	-6	0	-12	13*
N#Cc1ccc(S(=O)(=O)N2CCCCC2c2cc(C(=O)Nc3cccc4c3CCCC4)no2)cc1 (configuration not stated)	7.9*	14	-6	0	27*	12*
O=C(c1cc2c(s1)CCCC2)N1CCN(Cc2ccc3c(c2)OCO3)CC1	1	x	-5	x	x	x
N#C/C(=C\c1ccccc1C(F)(F)F)C(=O)Nc1ccccc1	2	-12	-17	0	x	x
SMILES	GAA850 FXN act	GSIS activator	CaV13 FRET inh	Xi reactivation	GAA30 FXN cntr	FXN GAA850 conf
Cc1ccc2nc(C(F)(F)F)c(C#N)c(N)c2c1	40*	1	-7	x	79*	77*
OC[C@H]1O[C@@H](n2cnc3c(NC4CCCC4)nc(Cl)nc32)[C@H](O)[C@@H]1O	8.5*	-21	-5	0	31*	18*
O=C(C[C@H]1C[C@H]2c3cc(NC(=O)CC4CC4)ccc3O[C@H]2[C@@H](CO)O1)NCc1ccc2c(c1)OCO2	x	6	x	0	x	x
COc1ccccc1C#Cc1ccc2c(c1)[C@H]1[C@H](CCN1S(=O)(=O)c1ccc(C)cc1)[C@@H](CO)N2	x	5	x	0	x	x
Cc1oc(=O)c(NC(=O)c2ccc(Cl)cc2)cc1C(=O)c1ccccc1	12*	x	-4	x	7	8.9*
COc1cccc(NC(=O)CN(C)C(=O)CCCNC(=O)c2ccc(Cl)cc2)c1	4	-15	-2	0	x	x
CCOC(=O)Cn1c(=NC(=O)C(C)(C)C)sc2cc([N+](=O)[O-])ccc21	1	x	-4	0	x	x
O=C1c2cc([N+](=O)[O-])cc3cc([N+](=O)[O-])cc(c23)C(=O)N1c1ccccn1	8.2*	-25	-7	0	15	17*
COc1ccccc1CNC(=O)C[C@@H]1CC[C@@H]2[C@H](COC[C@H](O)CN2C(=O)Nc2ccc(C(F)(F)F)cc2)O1	x	-30	x	0	x	x
CCCNC(=O)N1CC2(CCN(C(=O)Nc3cccc(F)c3)CC2)c2c(n(C)c3cc(OC)ccc23)[C@H]1CO	x	-22	x	0	x	x
COc1ccc(CCNC(=O)COC(=O)c2ccco2)cc1OC	1	x	-3	x	x	x
Cc1ccc(C)c(NC(=O)c2ccc3ccccc3n2)c1	4	31	1	x	x	x
CC1(C(=O)OCc2cc(=O)n3cc(Br)ccc3n2)CC1(Cl)Cl (configuration not stated)	8.9*	2	10	0	99*	40*
COc1ccc(NC(=O)COc2ccc(/C=N/n3c(C)nnc3C)cc2OC)cc1	8.0*	-15	x	x	37*	12*
CC(C)CCn1c(SCC(N)=O)nc2c1c(=O)n(C)c(=O)n2C	11*	5	-6	0	18	9.7*
Cc1ccc(NC(=O)CSCC(=O)Nc2ccccc2N2CCCCC2)cc1	12*	-20	-13	0	13	13*
C[C@H](CO)N1C[C@H](C)[C@H](CN(C)Cc2ccc(C(=O)O)cc2)OCCCC[C@H](C)Oc2ccc(NC(=O)Nc3ccccc3)cc2C1=O	x	3	x	0	x	x
CC(=O)Nc1ncnc2c1c(-c1ccc(Cl)cc1)nn2C(C)(C)C	11*	-16	-18	0	19	10*
CS(=O)(=O)Nc1ccc2c(c1)[C@@H]1C[C@H](CC(=O)NCc3ccc(Oc4ccccc4)cc3)O[C@@H](CO)[C@@H]1O2	x	-25	x	0	x	x
c1ccc2c(c1)nnn2-c1ncnc2sccc12	10*	-9	1	0	93*	31*
O=C(O)c1ccc2c3c(cccc13)C(=O)N(c1ccccc1)C2=O	3	7	-4	0	x	x
